Data on 5 molecules can be found in ChEMBL document CHEMBL1154166, “Crystallographic study of a novel subnanomolar inhibitor provides insight on the binding interactions of alkenyldiarylmethanes with human immunodeficiency virus-1 reverse transcriptase” (J Med Chem, 2009).

In series [1] the test system is Human immunodeficiency virus 1. As to the kind of experiment: Antiviral activity against NNRTI-resistant HIV1 NL4-3 with reverse transcriptase K103N mutation infected in human CEM-SS cells assessed as inhibition of virus-induced cytopathic effect by XTT assay. It is filed as functional, organism-based. The conditions noted are these: Human immunodeficiency virus 1, NL4-3, CEM-SS. A digest of the protocol: (§1)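 XTT cytoprotection readout in CEM-SS cells infected with HIV-1 RF or with HIV-1 NL4-3 carrying RT K103N or Y181C. EC50 is the concentration giving 50% inhibition of virus-induced cytopathic effect.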
On the technique in general: Protection from cytopathic effect is a common read-out in antiviral testing.

Series [2] relates to Human immunodeficiency virus 2. Briefly: Antiviral activity against HIV2 ROD infected in human MT4 cells assessed as inhibition of virus-induced cytopathic effect by MTT assay. In kind it is functional, organism-based. In a few lines:
(§2)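 Infected MT-4 cells (HIV-1 IIIB or HIV-2 ROD), protection from viral cytopathic effect read by MTT assay; EC50 = concentration giving 50% inhibition of cytopathic effect. CC50 from mock-infected MT-4 cells.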

The subject of series [3] is Human immunodeficiency virus 1. Briefly: Antiviral activity against NNRTI-resistant HIV1 NL4-3 with reverse transcriptase Y181C mutation infected in human CEM-SS cells assessed as inhibition of virus-induced cytopathic effect by XTT assay. In kind it is functional, organism-based. The conditions noted are these: Human immunodeficiency virus 1, NL4-3, CEM-SS. In a few lines: as §1

The subject of series [4] is Human immunodeficiency virus 1. As to the kind of experiment: Antiviral activity against HIV1 RF infected in human CEM-SS cells assessed as inhibition of virus-induced cytopathic effect by XTT assay. In kind it is functional, organism-based. The note with it: Human immunodeficiency virus 1, RF. In a few lines:
as §1

Series [5] in a line: (§3) Cytotoxicity against human CEM-SS cells. In kind it is cell-based. The note with it: CEM-SS cells. A digest of the protocol: (§4)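 Mock-infected CEM-SS cells, handled alongside the XTT antiviral assay. CC50 is the concentration causing death of 50% of cells.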
Series [6] in a line: (§5) Cytotoxicity against human MT4 cells. It is filed as cell-based. The conditions noted are these: MT4 cells. A digest of the protocol:
(§6)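 Mock-infected MT-4 cells, handled alongside the MTT antiviral assay run with HIV-1 IIIB and HIV-2 ROD. CC50 is the concentration causing death of 50% of cells.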

A short description of series [7]: (§7) Stability in rat plasma. It is filed as ADME, cell-free. In a few lines: (§8)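 Compound incubated in reconstituted rat plasma with 1,1-diphenylethylene internal standard; remaining compound quantified by reversed-phase C18 HPLC, 8:2 acetonitrile-water, column at room temperature; half-life per replicate from regression of concentration versus time, averaged over two replicates.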

Series [8] deals with Human immunodeficiency virus type 1 reverse transcriptase (Human immunodeficiency virus 1, UniProt Q72547). Briefly: Inhibition of HIV1 reverse transcriptase p66/p51 using poly(rC)-oligo)dG) as template. In a few lines:
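Purified recombinant HIV-1 RT p66/51 heterodimer; poly(rC)·oligo(dG) homopolymer template/primer; activity measured as 32P-labeled […] incorporated into nascent DNA across increasing inhibitor concentrations; IC50 derived.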

For series [9], the system named is Human immunodeficiency virus 1. Briefly: Antiviral activity against HIV1 3B infected in human MT4 cells assessed as inhibition of virus-induced cytopathic effect by MTT assay. It is filed as functional, organism-based. The conditions noted are these: Human immunodeficiency virus 1, 3B. A digest of the protocol: as §2
The test system of the next series is CEM-SS. The series is described as §3. The note with it: cem-ss. It is filed as cell-based. In a few lines:
as §4

The next series deals with MT4. The series is described as §5. In kind it is cell-based. The note with it: mt4. A digest of the protocol: as §6
A further series has as its system Plasma. Described as §7. In kind it is ADME, cell-free. In a few lines:
as §8

Usually EC50 stands for the concentration at which the effect is half-maximal. Regarding `COC(=O)CCCC=C(c1cc(Br)c(OC)c(C(=O)OC)c1)c1cc(Br)c(OC)c(C(=O)OC)c1`, the EC50 in series [1] is 420 nM; in series [2] it was “Not Active”; in [3], 6.1 µM; in [4] it was 100 nM.

For orientation: CC50 means the concentration that lowers cell viability or growth by half. The low end stands for greater toxicity to the cells, the high end for lower toxicity to the cells. Usually half-life stands for how long it takes for the measured level to halve. On to `COC(=O)CCCC=C(c1cc(C#N)c(OC)c(C(=O)OC)c1)c1cc(C#N)c(OC)c(C(=O)OC)c1`, for which the results for the concentration giving a half-maximal response (EC50) entry in series [2] and in series [4] were “Not Active” and 700 nM, respectively. Also, the CC50 in series [5] is 17 µM; in series [6] it was over 100 µM. The molecule also yielded a half-life in [7] of 12.4 min.

Consider `COC(=O)CCC/C=C(\c1cc(C)c(OC)c(C(=O)OC)c1)c1cc(C)c2oc(=O)n(C)c2c1`, for which the EC50 result in series [2] is reported as “Not Active”.

What is called IC50 is the midpoint of a concentration-inhibition curve. Low readings indicate inhibition by little substance, high ones a need for much substance. Take `COc1c(C)cc(/C(=C\CCCc2nnc(C)o2)c2cc(C)c3oc(=O)n(C)c3c2)cc1C(=O)SC`: the EC50 was over 100000 nM in series [1]; “Not Active” in series [2]; 180 nM in [9]; over 100 µM in series [3]; 70 nM in series [4]. The same molecule showed an IC50 in [8] of under 1 nM. Further, the CC50 came out at 3000 nM in the series with CEM-SS and 3.9 µM in the series with MT4. In addition, in the series with Plasma, the t1/2 came out at 238 min.

With `Cc1ccnc2c1NC(=O)c1cccnc1N2C1CC1` [NEVIRAPINE], the EC50 came out at 600 nM in series [1] and 0.8 µM in [3].
